{"data": "Published values from different studies", "observed": "cell growth or viability"}
{"Structure (SMILES)": "NC(=O)c1ncn([C@@H]2O[C@H](CO)[C@@H](O)[C@H]2O)n1", "cell line": "BHK-21", "technique": "WST-1", "time": "72 h", "endpoint": "CC50", "result": "> 100 µM"}
{"Structure (SMILES)": "C=C1[C@@H]2[C@H]3OC(=O)C(=C)[C@@H]3CCC(=C)[C@@H]2C[C@@H]1OC(C)=O", "cell line": "CHO-K1", "technique": "MTT", "time": "72 h", "endpoint": "CC50", "result": "6.9 µM"}
{"Structure (SMILES)": "COC(=O)c1[nH]cc(-c2c[nH]c3ccc(Cl)cc23)c1-c1c[nH]c2ccc(Cl)cc12", "cell line": "RAW264.7", "technique": "resazurin", "time": "72 h", "endpoint": "CC50", "result": "> 10 µM"}
{"Structure (SMILES)": "CCNc1nc(Nc2ccc(F)c(Cl)c2)c2ccccc2n1", "cell line": "Vero", "technique": "MTT", "tested at": "500 µg/mL", "endpoint": "viability", "result": "6.91%"}
{"Structure (SMILES)": "Cn1cnc2c1c(=O)n(CC(=O)Nc1c(Cl)cccc1Cl)c(=O)n2C", "cell line": "Vero", "technique": "MTT", "tested at": "250 µg/mL", "endpoint": "viability", "result": "70.7%"}
{"Structure (SMILES)": "Fc1ccc(NCc2ccc(Oc3ccccn3)cc2)cc1", "cell line": "Vero", "technique": "MTT", "time": "72 h", "endpoint": "CC50", "result": "> 300 µM"}
{"Structure (SMILES)": "COc1ccc(S(=O)(=O)ON=C2C=C(C)C(=O)C(C)=C2)cc1", "cell line": "MDA-MB-436", "endpoint": "CC50", "result": "2.85 µM"}
{"Structure (SMILES)": "O=S(=O)(NNc1nnc(Cl)c2ccccc12)c1ccc(F)cc1", "cell line": "Vero", "technique": "MTT", "tested at": "250 µg/mL", "endpoint": "viability", "result": "24.9%"}
{"Structure (SMILES)": "C=C1CC[C@@H](O)[C@]2(C)CC[C@H]3C(=C)C(=O)O[C@@H]3[C@@H]12", "cell line": "CHO-K1", "technique": "MTT", "time": "72 h", "endpoint": "CC50", "result": "31.3 µM"}
{"Structure (SMILES)": "COc1ccc2c(Cc3ccccc3F)c3[n+](cc2c1OC)CCc1cc2c(cc1-3)OCO2", "cell line": "L929", "technique": "CCK-8", "time": "24 h", "endpoint": "IC50", "result": "19.9 µM"}
